CHT PAM = allosteric activators of human choline transporter CHT; Q9GZV3; CHT-expressing cells, membrane potential dye, choline EC20; active compounds read high; LV-AA mutant CHT in HEK293 cells; B-score at 10 µM; actives 0.49% (n = 310,000); AID 488977;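 active means initial fluorescence not abnormally high and integrated response B-score, plate-corrected, over 3 SD above library mean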
CHT inh = human CHT choline transport inhibition; Q9GZV3; CHT-expressing cells, membrane potential dye, choline response; active compounds read low; B-score at 10 µM; actives 0.86% (n = 310,000); AID 488975;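 active means B-score over 3 SD under the library average, and starting fluorescence ratio not unusually high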;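 further: choline stimulus applied at its EC90 after an EC20 pre-addition; B-score computed on integrated fluorescence ratio after choline addition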
IMP-1 inh-1 = blocks Pseudomonas aeruginosa IMP-1 metallo-beta-lactamase | purified IMP-1, nitrocefin hydrolysis, epi-absorbance fluorescence | inhibition, % at 5.6 µM | actives 0.45% (n = 290,000) | AID 1556;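 active means inhibition above the mean plus 3 SD of all compounds in the same screening run, cut at about 4.5% in these data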
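System: Purified recombinant IMP-1 metallo-beta-lactamase enzyme | Measured by: Fluorescence quenching readout, ex 480/em 530 nm | Replication: Singlicate | Incubation: 15 min preincubation plus 25 min reaction at 25 °C | Evaluation: Percent inhibition from optical density relative to buffer-blank wells | Benchmarks: DMSO with and without IMP-1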
VIM-2 inhibitor = blocks Pseudomonas aeruginosa VIM-2 metallo-beta-lactamase; purified VIM-2, nitrocefin hydrolysis, epi-absorbance fluorescence; inhibition, % at 5.6 µM; actives 0.89% (n = 290,000); AID 1527;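 active means inhibition above the mean of all tested compounds plus 3 SD, cutoff set per screening run, cut at about 7.5% in these data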;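 further: red hydrolysis product quenches plate fluorescence so inhibitors raise well fluorescence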
TMEM16A inh = mouse TMEM16A channel inhibition, primary screen; Q8BHY3; AID 588511; actives 1.2% (n = 310,000); HEK293 TMEM16A/YFP iodide influx fluorescence, ionomycin; normalized B-score (activity score, 25-100; higher = stronger inhibition) at 10 µM;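 active means ratio plate-corrected score three or more library SD toward inhibition, starting fluorescence score within five deviations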;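 further: score derived from kinetic fluorescence span divided by baseline fluorescence per well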
ANO1 activ = mouse TMEM16A channel activation, primary screen; Q8BHY3; HEK293 TMEM16A/YFP-H148Q/I152L, iodide quench fluorescence; active compounds read low; B-score at 10 µM; actives 0.3% (n = 340,000);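 active means fluorescence-ratio B-score plate-corrected deviation score at least 3 library SD below zero, with starting fluorescence score within 5 deviations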;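 further: channel opened by trigger with iodide after compound preincubation; score built on the fluorescence ratio of max minus min over baseline; more negative score means more quench and so TMEM16A activation or potentiation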
IMP-1 inh-2 = blocks IMP-1 metallo-beta-lactamase in VIM-2 selectivity screen; shares compounds with VIM-2 inhibitor; purified IMP-1, nitrocefin hydrolysis, epi-absorbance fluorescence; 1,300 tested, under 10 active; inhibition, % at 5.6 µM; call rule not given here
VIM-2 FRET inh = inhibits VIM-2 in FRET assay to exclude epi-absorbance artifacts. purified VIM-2, CCF2 FRET substrate hydrolysis. actives 23% (n = 1,300). inhibition, % at 5.6 µM. AID 1857. shares compounds with VIM-2 inhibitor;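 active means inhibition above the mean of all tested compounds plus 3 SD, cut at about 19% in these data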
TEM-1 inh = selectivity counter-screen for VIM-2 inhibitors: E. coli TEM-1 inhibitors. shares compounds with VIM-2 inhibitor. AID 1866. inhibition, % at 5.6 µM. Purified TEM-1, nitrocefin hydrolysis, epi-absorbance fluorescence. actives 3% (n = 1,300);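 active means inhibition above that campaign's mean inhibition plus 3 SD, cut at about 0.46% in these data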
Target sequence (P62593 whole entry, looked up): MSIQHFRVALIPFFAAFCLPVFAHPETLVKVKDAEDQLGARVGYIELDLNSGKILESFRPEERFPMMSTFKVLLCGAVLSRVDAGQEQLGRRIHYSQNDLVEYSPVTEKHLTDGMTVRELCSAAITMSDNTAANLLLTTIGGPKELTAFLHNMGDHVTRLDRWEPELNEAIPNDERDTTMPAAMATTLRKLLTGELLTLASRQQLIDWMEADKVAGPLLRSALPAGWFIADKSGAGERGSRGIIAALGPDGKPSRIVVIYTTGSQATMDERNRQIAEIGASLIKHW
VIM-2 confirm 2 = confirmation of P. aeruginosa VIM-2 metallo-beta-lactamase inhibitors; shares compounds with VIM-2 inhibitor; purified VIM-2, nitrocefin hydrolysis, epi-absorbance; inhibition, % at 5.6 µM; actives 96% (n = 1,300); AID 2187;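 active means inhibition of the VIM-2 beta-lactamase enzyme above about 11% from the earlier first-round screen, limit read from the data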
CHT inh conf = human CHT inhibition, confirmatory screen | shares compounds with CHT inh | actives 70% (n = 2,400) | AID 493221 | CHT-expressing cells, choline membrane potential dye; LV-to-AA substituted CHT, HEK293 cells | CHT activity remaining % of control (active compounds read low), % at 10 µM;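 active means choline transporter activity left, mean of duplicates at 10 µM, below buffer-only control mean minus 3 SD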;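 further: depolarization triggered by choline at its EC90 following an EC20 pre-addition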
HEK293 MPD ctr = counter-screen for CHT inhibitors: effect in parental HEK293 cells. actives 4% (n = 2,400). shares compounds with CHT inh. membrane potential dye, choline response; active = decrease or increase beyond buffer ±3SD. membrane potential ratio readout (active if shifted either direction beyond buffer ±3SD; no single direction) at 10 µM;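 further: parental cells lack the transporter so any hit is non-specific; ratio is peak minus trough fluorescence over baseline after EC90 choline challenge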
Hits are given with their value; - = inactive; . = not tested or not shown. This is a sample that favours compounds with a hit; in the whole collection about 3.4% have one here.

SMILES | CHT PAM | CHT inh | IMP-1 inh-1 | VIM-2 inhibitor | TMEM16A inh | ANO1 activ | IMP-1 inh-2 | VIM-2 FRET inh | TEM-1 inh | VIM-2 confirm 2 | CHT inh conf | HEK293 MPD ctr
Cc1nn2c(N3CCN(C)CC3)c3c(nc2c1-c1ccccc1)CCCC3 | - | -9.6 | - | 26.2 | - | - | - | - | - | 54.8 | 31.7% | -
CN1CCN(C(=O)CCCN2C(=O)/C(=C/c3ccccc3)SC2=S)CC1 | - | -6.63 | - | 16.2 | - | - | - | - | - | 24.8 | 45.9% | -
CCCCOc1ccc(C(=O)NNC(=O)c2cnccn2)cc1OC | . | . | . | . | . | - | . | . | . | . | . | .
O=[N+]([O-])c1ccccc1/C=N/n1c(C(F)(F)F)n[nH]c1=S | - | - | - | 14.0 | - | - | - | 54.9 | - | 35.8 | . | .
CN1CCN(C(=O)CCCN2C(=O)/C(=C/c3ccc(Cl)cc3)SC2=S)CC1 | . | . | . | . | . | - | . | . | . | . | . | .
Cc1ccc(-c2cn3c(=S)[nH]nc3s2)cc1 | - | - | - | 45 | - | - | - | 69 | - | 54 | . | .
Cc1nn2c(=O)cc(COC(=O)c3c(F)cccc3Cl)nc2s1 | . | . | . | . | . | - | . | . | . | . | . | .
Cc1c(C)c2ccc(OCC(=O)NCCCn3ccnc3)c(C)c2oc1=O | - | - | - | 42.4 | - | - | - | - | - | 49.0 | . | .
Cc1cccn2c(=O)c3cc(C(=O)N4CCCC(C)C4)sc3nc12 (stereo unspecified) | - | - | - | 15.0 | - | - | - | - | - | 21.4 | . | .
CCOc1ccc(Nc2cc(C)nc(-n3nc(C)cc3C)n2)cc1 | - | -6.12 | - | 16.6 | - | - | - | - | - | 43.0 | - | -
Cc1ccc(S(=O)(=O)N(C)/N=C2/C(=O)N(CC(=O)O)c3ccccc32)cc1 | - | - | - | - | - | - | . | . | . | . | . | .
CN(Cc1ccccc1)CC(O)COc1ccc(CNCc2nccn2C)cc1 (stereo unspecified) | - | - | - | 12.5 | - | - | - | - | - | 13.6 | . | .
Cc1cc(C)cc(OC(C)C(=O)NCCCn2ccnc2)c1 (stereo unspecified) | - | - | - | - | - | - | . | . | . | . | . | .
CCOC(=O)C1CCN(CC(=O)c2c(C)n(C)c3ccc(OC)cc23)CC1 | - | - | - | - | - | - | . | . | . | . | . | .
O=C(Cn1nc(-c2ccccc2)c2ccccc2c1=O)Nc1ccc(O)cc1 | - | - | - | - | - | - | . | . | . | . | . | .
COCCCNc1c2c3c(cccc3[nH]c1=O)C(=O)c1ccccc1-2 | - | - | - | 34.4 | - | - | 72.9 | - | 137.4 | 87.4 | . | .
COc1ccc(/C=C2/SC(=S)N(CCCC(=O)N3CCN(C)CC3)C2=O)cc1 | - | -6.45 | - | 17.5 | - | - | - | - | - | 31.4 | 42.4% | -
Cc1ccc(/C=C/C(=O)O)cc1S(=O)(=O)N1CCCCC1 | - | - | - | - | - | - | . | . | . | . | . | .
Cc1cc(NCCCn2ccnc2)n2ncc(-c3ccc(Cl)cc3)c2n1 | - | -5.41 | - | 34.9 | - | - | - | - | - | 49.5 | 61.3% | -
Cc1ccsc1C=Nc1c(C)n(C)n(-c2ccccc2)c1=O | - | - | - | - | - | - | . | . | . | . | . | .
